# Bioassay records from PubChem.
# HCV core dimer: blocks dimerization of HCV core protein; TR-FRET GST/Flag-core106 dimerization, 1536-well; inhibition, % at 5 µM; 300,000 compounds, 0.33% hits; AID 1899;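 active = inhibition above the mean of all tested compounds plus 3 SD, set per screening campaign, cut at about 45% in these data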
#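 Assay system: Tagged HCV core106 pair (GST and Flag) | Buffer or medium: KF-containing HEPES buffer, pH 7.45, DTT, CHAPS, BSA | Also added: Eu donor and XL665 acceptor anti-tag antibodies | Dosing: One concentration, 5 µM, in 0.5% DMSO | Timing: 4 h at 22.5 °C | Technique: TR-FRET 671 and 617 nm emission | Repeats: Singlicate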
# EBNA-1 inh: blocks EBNA-1 binding to DNA | EBNA-1 DNA binding, fluorescence polarization | inhibition, % at 14.8 µM | 300,000 compounds, 0.34% hits | AID 1950; in the data active = inhibition above about 28%
# HCV NS3 hel inh: HCV NS3 helicase inhibition. 290,000 compounds, 0.56% hits. inhibition, % at 10.9 µM. NS3 helicase DNA unwinding, Cy5 molecular beacon fluorescence;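 active = inhibition above the mean of all tested compounds plus 3 SD, set per campaign, cut at about 35% in these data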;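 also: 0% = DMSO wells and 100% = thioflavine S control wells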
#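 Assay system: hepatitis C virus NS3 helicase domain fragment enzyme. Also added: annealed dual-labelled DNA beacon duplex, ATP-started. Timing: 1 h reaction at 25 °C, ATP-initiated. Technique: Cy5 fluorescence at 0 and 60 min, beacon hairpin quenching. Evaluation: % inhibition of unwinding. Replication: one well per compound.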
# ZTA DNA inh: blocks Epstein-Barr virus ZTA, an EBNA-1 counter-screen. P03206. ZTA-DNA binding, fluorescence polarization. inhibition, % at 11 µM. 320,000 compounds, 0.15% hits. AID 2234; in the data active = inhibition above about 33%
# Target sequence (P03206 whole entry, looked up): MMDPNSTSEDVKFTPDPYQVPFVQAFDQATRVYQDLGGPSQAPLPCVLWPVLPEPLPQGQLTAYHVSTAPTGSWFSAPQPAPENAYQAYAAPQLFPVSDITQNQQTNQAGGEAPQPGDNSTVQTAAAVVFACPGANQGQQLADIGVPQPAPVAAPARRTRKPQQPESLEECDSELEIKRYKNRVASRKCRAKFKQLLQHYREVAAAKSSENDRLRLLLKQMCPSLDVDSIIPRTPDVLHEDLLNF
# PP1 counter: PP1-alpha (human) inhibition in PP5 counter-screen | inhibition, % at 6.7 µM | AID 2235 | purified PP1alpha, OMFP fluorescence | P62136 | 320,000 compounds, 0.9% hits;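 active = inhibition above the mean inhibition of all tested compounds plus 3 SD, computed separately for each screening campaign, cut at about 15% in these data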
# Target sequence (P62136 whole entry, looked up): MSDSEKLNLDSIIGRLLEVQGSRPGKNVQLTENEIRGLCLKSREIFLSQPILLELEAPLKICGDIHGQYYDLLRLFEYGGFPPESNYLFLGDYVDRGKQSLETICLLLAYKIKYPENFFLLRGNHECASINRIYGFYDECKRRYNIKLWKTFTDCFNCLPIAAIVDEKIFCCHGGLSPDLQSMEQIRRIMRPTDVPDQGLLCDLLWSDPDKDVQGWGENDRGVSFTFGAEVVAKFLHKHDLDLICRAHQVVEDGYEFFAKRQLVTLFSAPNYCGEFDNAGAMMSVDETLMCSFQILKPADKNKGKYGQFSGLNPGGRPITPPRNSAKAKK
# NS3 helicase cf: HCV NS3 helicase inhibition, confirmation assay; shares compounds with HCV NS3 hel inh; NS3 helicase DNA unwinding, Cy5 molecular beacon fluorescence; inhibition, % at 10.9 µM; 1,600 compounds, 31% hits; AID 1943;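 active = inhibition above the mean of all tested compounds plus 3 SD, cutoff set per campaign, cut at about 36% in these data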
# DNA FID counter: intercalator displacement, NS3 helicase counter-screen | inhibition, % at 7.9 µM | 1,600 compounds, 4% hits | AID 1945 | DNA fluorescent intercalator displacement, fluorescence | shares compounds with HCV NS3 hel inh; in the data active = inhibition above about 37%;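 also: 0% = vehicle and 100% = reference compound; higher means more displacement of ethidium bromide from the DNA hairpin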
# Starred values were filed as active, the others as inactive; . = not tested or not shown. Hits are enriched below; roughly 1.9% of the tested compounds scored in any of these assays.
SMILES,HCV core dimer,EBNA-1 inh,HCV NS3 hel inh,ZTA DNA inh,PP1 counter,NS3 helicase cf,DNA FID counter
COc1cccc(C(=O)COC(=O)COc2c(C)cc(C)cc2C)c1,.,.,.,15,3,.,.
Cc1nc(SCC(=O)Nn2c(-c3ccccc3)nc3ccccc3c2=O)n[nH]1,2,9,47*,-8,-1,-16,2
C#CCOCCOCCOCCNc1nc(N2CCOCC2)nc(N2CCN(C(=O)[C@H](Cc3cc4ccccc4[nH]3)n3cc([C@@H](N)Cc4ccc(O)cc4)nn3)CC2)n1,-5,7,-62,-11,-2,.,.
Cc1cccc(N2CCN(C3=NC(=O)C(=C4CCCCC4)S3)CC2)c1,21,3,-11,16,4,.,.
CC1(C)CC(=O)C2=C(C1)OC1=C(C(=O)CC(C)(C)C1)C2c1cc([N+](=O)[O-])cc([N+](=O)[O-])c1O,11,-9,43*,-1,5,78*,-18
N=C1/C(=C/c2ccc(OCc3ccccc3F)cc2)C(=O)N=C2SC(CC(=O)N3CCOCC3)=NN12,4,-21,46*,-13,-2,42*,-6
O=C(CC1SC(=O)N(c2ccccc2)C1=O)Nc1ccccc1 (stereo not given),-4,6,38*,10,2,-22,12
Cc1ccc(-n2c(C)cc(C(=O)NS(=O)(=O)c3ccc(C)cc3)c2C)cc1,20,5,39*,11,3,43*,-31
CCc1ccccc1NC(=O)CSc1nnc(-c2cc(C)[nH]n2)n1N,9,-2,-2,-1,-3,.,.
O=C1NC(=O)/C(=C/c2ccccc2OCc2ccccc2)S1,0,-7,6,16,5,.,.
CC(C)c1ccc(/C=C/c2[nH]c(=O)[nH]c(=O)c2[N+](=O)[O-])cc1,6,-8,56*,3,5,53*,5
Cc1ccc(/C=C2\Oc3cc(OCC(=O)NN)ccc3C2=O)o1,.,.,39*,.,.,-1,-4
O=C(COc1ccc(-c2ccccc2)cc1)N/N=C/c1cc(O)ccc1Br,9,3,37*,-20,7,-2,-19
S=c1nc[nH]c2c1cnn2Cc1ccccc1,.,.,41*,.,.,2,-4
C=C1C[C@H](O)[C@@H]2[C@H](OC(=O)[C@H]2C)[C@H]2[C@H](C)[C@@H](O)C[C@@H]12,.,.,.,-6,-5,.,.
COc1ccccc1-c1ccc(/C=C2\C=CC(=O)O2)o1,23,-8,37*,12,0,-5,-3
CCCCc1c(C)nc2nc(SCc3ccc(Cl)cc3)[nH]n2c1=O,.,.,8,.,.,.,.
O=c1cc(-c2ccccc2Cl)oc2cccc(O)c12,-3,15,3,14,3,.,.
O=C(O)c1cc(NC(=S)NC(=O)C(c2ccccc2)c2ccccc2)ccc1Cl,8,-4,41*,3,3,76*,-5
N#CC1=C(N)SC(N)=C(C#N)C1CCC1CCCCC1,13,4,53*,-3,3,5,24
CC(C)N(C(=O)CSc1nnc(CSc2ncccn2)n1C)C(C)C,2,7,-7,23,-4,.,.
CC(C)N1C(=O)CC(Nc2cccc3cccc(N)c23)C1=O (stereo not given),.,.,40*,.,.,-15,10
O=C(C1=C(O)C(=O)N(Cc2ccco2)C1c1cccc(Cl)c1)c1ccco1 (stereo not given),12,-4,48*,-5,15,16,1
NS(=O)(=O)c1ccc(N=Nc2c(O)ccc3ccccc23)cc1,0,12,7,2,3,.,.
CCCCN1Cc2c(nc3cc(-c4ccco4)[nH]n3c2=O)C1=O,-7,17,49*,21,3,-4,7
SMILES,HCV core dimer,EBNA-1 inh,HCV NS3 hel inh,ZTA DNA inh,PP1 counter,NS3 helicase cf,DNA FID counter
O=C1C(=O)N(c2ccccn2)C(c2ccc(Br)cc2)/C1=C(/O)c1ccc(Br)cc1 (stereo not given),.,.,73*,.,.,85*,-28
Cc1ccnc(OC(C(=O)O)C(OCCc2ccccc2)(c2ccccc2)c2ccccc2)n1 (stereo not given),18,5,33,0,0,.,.
CC(=O)OCC1=C(C(=O)O)N2C(=O)C(NC(=O)c3ccc(COc4c(C)cccc4Cl)o3)C2SC1 (stereo not given),14,6,38*,-3,7,46*,-16
CC(=O)Nc1ccc(NC(=O)COC(=O)/C=C/c2ccc3c(c2)OCO3)cc1,.,.,.,-2,-1,.,.
CCCCOc1ccc(C(=O)Nc2ccc(S(=O)(=O)Nc3onc(C)c3C)cc2)cc1,19,11,40*,10,0,54*,-21
COc1ccc(CNC(=O)CN(c2ccc(OC)cc2)S(=O)(=O)c2c(C)[nH]c(=O)[nH]c2=O)cc1,-11,3,8,-6,-2,.,.
Cc1ccccc1OCc1nnc(SCC(=O)Nc2ccc3c(c2)OCO3)n1C,1,7,-7,-11,6,.,.
Cc1[nH]c2ccccc2c1/C=N/Nc1cccc(C(=O)O)c1,-18,3,11,-3,-2,.,.
O=C1OC(c2cccs2)=N/C1=C/c1ccc(-c2cccc(C(=O)O)c2)o1,.,.,30,.,.,.,.
CCCc1cc(=O)oc2cc(C)c(CN3CCCC3)c(O)c12,53*,-9,40*,-23,2,41*,-22
CC(C(=O)O)N1C(=O)C2C3CC(C2C1=O)C1C(c2ccccc2)c2sc(=O)[nH]c2SC31 (stereo not given),-13,7,75*,-17,5,-15,-7
CC(C)(C)c1ccc(S(=O)(=O)/N=C2\C=C(NS(=O)(=O)c3ccccc3)C(=O)c3ccccc32)cc1,43,8,43*,12,2,82*,60*
CCCNc1c(NC(=O)c2ccc3c(c2)OCO3)c(=O)oc2ccccc12,1,5,-5,5,-4,.,.
O=S(=O)(NCc1nnc2ccccn12)c1ccc(Cl)cc1,.,.,.,11,-6,.,.
Cc1cc(N2C(=O)C(=O)/C(=C(/O)c3ccc(F)cc3)C2c2cccc(Br)c2)no1 (stereo not given),0,5,38*,5,16*,64*,-20
CN(CC(=O)Nc1ccc(F)cc1)C(=O)Cn1nnc(-c2ccccc2)n1,-10,-3,5,-12,1,.,.
COc1ccc(S(=O)(=O)NCC2CCCN(C(=O)CC3CCCC3)C2)cc1 (stereo not given),0,1,4,-7,-5,.,.
COc1cc2c(cc1OC)C(c1ccc(Br)cc1)N(C(=O)c1ccccc1C(=O)O)CC2 (stereo not given),15,-2,25,10,1,.,.
CCOC(=O)Cc1csc(NC(=O)CSc2nc(=O)[nH]c3c2CCC3)n1,-1,-1,.,-9,1,.,.
CCN(CC)CCn1cnc2c([nH]c3cccc(OC)c32)c1=O,-2,-11,42*,-1,-1,-16,2
